Experimental data as given in ChEMBL document CHEMBL1275449, “Potent in vitro antifungal activities of naturally occurring acetylenic acids” (Antimicrob Agents Chemother, 2008).
The source made the active and inactive calls.

Assays:
Assay type in all cases: functional, organism-based
Aspergillus niger = test: Antifungal activity against Aspergillus niger ATCC 16404 at 198.1 uM after 48 hrs by CLSI method
Trichophyton rubrum = test: Antifungal activity against Trichophyton rubrum ATCC MYA-4438 at 9.4 uM after 5 days by CLSI method
Procedure, shortened: (§1)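 Trichophyton growth scraped from 1–6-week potato dextrose slants and filtered through Miracloth. Inoculum 2.7 × 10⁴ CFU/ml (final) in 5% Alamar blue-RPMI 1640 buffered with MOPS, pH 7.0. Duplicate twofold dilutions from 20% DMSO-saline. Incubated 35°C for 5 days. Fluorescence read at 544 nm excitation, 590 nm emission. Inhibition assessed at the highest test concentration.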

Candida albicans [1] = test: Antifungal activity against Fluconazole resistant Candida albicans isolate 1 at 9.4 uM after 48 hrs by CLSI method
Procedure, shortened: (§2)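 Candida in CLSI broth microdilution. Saline colony suspension set to 1.5 × 10³ CFU/ml (final) in MOPS-buffered RPMI 1640, pH 7.0. Test agent given as twofold serial dilutions in 20% DMSO-saline, duplicate wells. 35°C for 48 h. Growth read as OD530 before and after incubation. Percent inhibition scored at the highest test concentration.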

Candida albicans [2] = test: Antifungal activity against Fluconazole resistant Candida albicans isolate 17 at 9.4 uM after 48 hrs by CLSI method; procedure, shortened: as §2
[3] = test system: Trichophyton mentagrophytes; test: Antifungal activity against Trichophyton mentagrophytes ATCC MYA-4439 at 9.4 uM after 5 days by CLSI method; procedure, shortened: as §1
Candida albicans [4] = test: Antifungal activity against Candida albicans ATCC 32354 at 169.8 uM after 48 hrs by CLSI method
Procedure, shortened: (§3)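 Candida inocula came from 24–72-h SD agar colonies suspended in saline. They were diluted by OD630 standard curve into RPMI 1640 (0.2% dextrose, 0.03% glutamine, 0.165 M MOPS, pH 7.0) to 1.5 × 10³ CFU/ml. Compounds were run as 11 twofold dilutions in 20% DMSO-saline, in duplicate, at 35°C for 48 h, with OD530 read before and after. Percent growth at the top concentration, IC50, MIC, and MFC (SD agar plating) were derived.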

Candida albicans [5] = test: Antifungal activity against Candida albicans ATCC 90028 at 169.8 uM after 48 hrs by CLSI method; procedure, shortened: as §3
Candida tropicalis [6] = test: Antifungal activity against Candida tropicalis ATCC 750 at 169.8 uM after 48 hrs by CLSI method
Procedure, shortened: (§4)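 Yeast suspensions made from 3-5 colonies off 24-72 h SD agar plates in saline. They were diluted by OD630 standard curve in RPMI 1640 (0.2% dextrose, 0.03% glutamine, 0.165 M MOPS, pH 7.0) to 1.5 × 10³ CFU/ml. Twofold dilutions (11 concentrations, 20% DMSO-saline) run in duplicate. OD530 read before and after 35°C, 48 h. Line values are top test concentrations; no-growth endpoints give MIC/MFC.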

Cryptococcus neoformans = test: Antifungal activity against Cryptococcus neoformans ATCC 90113 at 169.8 uM after 72 hrs by CLSI method
Procedure, shortened: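 SD broth replaced RPMI because growth in RPMI was poor; other CLSI conditions were kept. Inoculum was 1.5 × 10³ CFU/ml from colonies on SD agar, checked by plating. Twofold serial dilutions (11 concentrations) in 20% DMSO-saline were tested in duplicate. OD530 was read before and after incubation at 35°C for 72 h. Percent growth gave IC50; the MIC is the lowest concentration with no detectable growth.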

Nakaseomyces glabratus = test: Antifungal activity against Candida glabrata ATCC 90030 at 169.8 uM after 48 hrs by CLSI method; procedure, shortened: as §3
Candida albicans [7] = test: Antifungal activity against Fluconazole resistant Candida albicans isolate 17 at 168.9 uM after 48 hrs by CLSI method; procedure, shortened: as §2
Candida albicans [8] = test: Antifungal activity against Fluconazole resistant Candida albicans isolate 1 at 168.9 uM after 48 hrs by CLSI method; procedure, shortened: as §2
Pichia kudriavzevii = test: Antifungal activity against Candida krusei ATCC 6258 at 168.9 uM after 48 hrs by CLSI method; procedure, shortened: as §3
Candida tropicalis [9] = test: Antifungal activity against Candida tropicalis ATCC 750 at 168.9 uM after 48 hrs by CLSI method; procedure, shortened: as §4
Candida albicans [10] = test: Antifungal activity against Fluconazole resistant Candida albicans isolate 1 at 187.7 uM after 48 hrs by CLSI method; procedure, shortened: as §2
Candida albicans [11] = test: Antifungal activity against Fluconazole resistant Candida albicans isolate 17 at 187.7 uM after 48 hrs by CLSI method; procedure, shortened: as §2
Aspergillus fumigatus [12] = test: Antifungal activity against Aspergillus fumigatus ATCC 204305 at 187.7 uM after 48 hrs by CLSI method
Candida albicans [13] = test: Antifungal activity against Candida albicans ATCC 200955 at 187.7 uM after 48 hrs by CLSI method; procedure, shortened: as §3
Aspergillus fumigatus [14] = test: Antifungal activity against Aspergillus fumigatus ATCC 90906 at 187.7 uM after 48 hrs by CLSI method
Candida albicans [15] = test: Antifungal activity against Candida albicans ATCC 32354 at 187.7 uM after 48 hrs by CLSI method; procedure, shortened: as §3

Measured: Activity

CCCCCCCCCC#CCCCCC(=O)O
inactive: Aspergillus niger

CC(=O)N1CCN(c2ccc(OCC3COC(Cn4ccnc4)(c4ccc(Cl)cc4Cl)O3)cc2)CC1 (stereo not given) [KETOCONAZOLE]
inactive: Trichophyton rubrum | Candida albicans [1] | Candida albicans [2] | [3]

CCCCCCCCCCCCC#CCCCCC(=O)O [6-NONADECYNOIC ACID]
inactive: Candida albicans [4] | Candida albicans [5] | Candida tropicalis [6] | Cryptococcus neoformans | Nakaseomyces glabratus

CCCCCC#CCC#CCC#CCC#CCCCC(=O)O
inactive: Candida albicans [7] | Candida albicans [8] | Pichia kudriavzevii | Candida tropicalis [9]

CCCCCCCCCCC#CCCCCC(=O)O
inactive: Candida albicans [10] | Candida albicans [11] | Aspergillus fumigatus [12] | Candida albicans [13] | Aspergillus fumigatus [14] | Candida albicans [15]
